From ChEMBL document CHEMBL2380270, “Radiosynthesis and first evaluation in mice of [(18)F]NS14490 for molecular imaging of α7 nicotinic acetylcholine receptors” (Bioorg Med Chem, 2013)

Tests used:
Pancreas [1] = assay: Biodistribution in CD1 mouse pancreas at 200 to 300 kBq, iv measured at 30 mins by gamma counting analysis; assay type: ADME, organism-based; conditions: in vivo, 0.5 h
Summary of the method: (§1)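 Female CD-1 mice received 200–300 kBq [18F]radiotracer intravenously. Blood and urine were sampled under anaesthesia, then mice were killed by cervical dislocation at 5, 15, 30 or 60 min p.i. (n = 3; control at 60 min n = 7). Organs were removed and weighed, activity was gamma-counted, and uptake was expressed as % injected dose per g wet tissue.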

Kidney = assay: Biodistribution in CD1 mouse kidney at 200 to 300 kBq, iv measured at 60 mins by gamma counting analysis; assay type: ADME, organism-based; conditions: in vivo, 1 h
Summary of the method: (§2)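 Female CD-1 mice, 200–300 kBq radiotracer given iv, n = 3 per time point. Animals anaesthetised for blood and urine sampling, then killed by cervical dislocation at 5, 15, 30 or 60 min p.i. Organs removed, weighed and gamma-counted; uptake expressed as % injected dose per g wet tissue.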

Muscle tissue [2] = assay: Biodistribution in CD1 mouse muscle at 200 to 300 kBq, iv measured at 5 mins by gamma counting analysis; assay type: ADME, organism-based; conditions: in vivo; summary of the method: as §1
Mus musculus [3] = assay: Biodistribution in CD1 mouse large intestine at 200 to 300 kBq, iv measured at 15 mins by gamma counting analysis; assay type: ADME, organism-based; conditions: in vivo, 0.25 h; summary of the method: as §2
Heart [4] = assay: Biodistribution in CD1 mouse heart at 200 to 300 kBq, iv measured at 15 mins by gamma counting analysis; assay type: ADME, organism-based; conditions: in vivo, 0.25 h; summary of the method: as §2
Mus musculus [5] = assay: Biodistribution in CD1 mouse large intestine at 200 to 300 kBq, iv measured at 60 mins by gamma counting analysis; assay type: ADME, organism-based; conditions: in vivo, 1 h; summary of the method: as §2
Mus musculus [6] = assay: Biodistribution in CD1 mouse adrenal at 200 to 300 kBq, iv measured at 60 mins by gamma counting analysis; assay type: ADME, organism-based, Adrenal gland; conditions: in vivo, 1 h; summary of the method: as §2
Spleen [7] = assay: Biodistribution in CD1 mouse spleen at 200 to 300 kBq, iv measured at 30 mins by gamma counting analysis; assay type: ADME, organism-based; conditions: in vivo, 0.5 h; summary of the method: as §1
Blood [8] = assay: Biodistribution in CD1 mouse blood at 200 to 300 kBq, iv measured at 60 mins by gamma counting analysis; assay type: ADME, organism-based; conditions: in vivo, 1 h; summary of the method: as §2
Mus musculus [9] = assay: Biodistribution in CD1 mouse small intestine at 200 to 300 kBq, iv measured at 15 mins by gamma counting analysis; assay type: ADME, organism-based; conditions: in vivo, 0.25 h; summary of the method: as §1
Brain [10] = assay: Biodistribution in CD1 mouse brain at 200 to 300 kBq, iv measured at 60 mins by gamma counting analysis; assay type: ADME, organism-based; conditions: in vivo, 1 h; summary of the method: as §2
Zone of skin [11] = assay: Biodistribution in CD1 mouse skin at 200 to 300 kBq, iv measured at 5 mins by gamma counting analysis; assay type: ADME, organism-based; conditions: in vivo; summary of the method: as §1
Urinary bladder [12] = assay: Biodistribution in CD1 mouse bladder at 200 to 300 kBq, iv measured at 30 mins by gamma counting analysis; assay type: ADME, organism-based; conditions: in vivo, 0.5 h; summary of the method: as §2
Mus musculus [13] = assay: Biodistribution in CD1 mouse adrenal at 200 to 300 kBq, iv measured at 15 mins by gamma counting analysis; assay type: ADME, organism-based, Adrenal gland; conditions: in vivo, 0.25 h; summary of the method: as §2
Liver [14] = assay: Biodistribution in CD1 mouse liver at 200 to 300 kBq, iv measured at 60 mins by gamma counting analysis; assay type: ADME, organism-based; conditions: in vivo, 1 h; summary of the method: as §1
Liver [15] = assay: Biodistribution in CD1 mouse liver at 200 to 300 kBq, iv measured at 15 mins by gamma counting analysis; assay type: ADME, organism-based; conditions: in vivo, 0.25 h; summary of the method: as §1
Mus musculus [16] = assay: Biodistribution in CD1 mouse small intestine at 200 to 300 kBq, iv measured at 30 mins by gamma counting analysis; assay type: ADME, organism-based; conditions: in vivo, 0.5 h; summary of the method: as §1
Muscle tissue [17] = assay: Biodistribution in CD1 mouse muscle at 200 to 300 kBq, iv measured at 15 mins by gamma counting analysis; assay type: ADME, organism-based; conditions: in vivo, 0.25 h; summary of the method: as §1
Zone of skin [18] = assay: Biodistribution in CD1 mouse skin at 200 to 300 kBq, iv measured at 15 mins by gamma counting analysis; assay type: ADME, organism-based; conditions: in vivo, 0.25 h; summary of the method: as §1
Blood [19] = assay: Biodistribution in CD1 mouse blood at 200 to 300 kBq, iv measured at 15 mins by gamma counting analysis; assay type: ADME, organism-based; conditions: in vivo, 0.25 h; summary of the method: as §2
Stomach = assay: Biodistribution in CD1 mouse stomach at 200 to 300 kBq, iv measured at 30 mins by gamma counting analysis; assay type: ADME, organism-based; conditions: in vivo, 0.5 h; summary of the method: as §1
Pancreas [20] = assay: Biodistribution in CD1 mouse pancreas at 200 to 300 kBq, iv measured at 5 mins by gamma counting analysis; assay type: ADME, organism-based; conditions: in vivo; summary of the method: as §1
Spleen [21] = assay: Biodistribution in CD1 mouse spleen at 200 to 300 kBq, iv measured at 15 mins by gamma counting analysis; assay type: ADME, organism-based; conditions: in vivo, 0.25 h; summary of the method: as §1
Mus musculus [22] = assay: Biodistribution in CD1 mouse thymus at 200 to 300 kBq, iv measured at 60 mins by gamma counting analysis in presence of SSR180711; assay type: ADME, organism-based; conditions: in vivo, 1 h
Summary of the method: (§3)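 Female CD-1 mice given 200–300 kBq tracer intravenously. Animals anaesthetised for blood and urine sampling, then killed by cervical dislocation at 5, 15, 30 or 60 min (n = 3 per time; n = 7 at 60 min). Organs removed and weighed, activity gamma-counted, expressed as % injected dose per g wet weight. Blocking arm: 10 mg/kg i.p. in 0.9% saline, 10 min before tracer; two-tailed unpaired t test versus control.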

Urinary bladder [23] = assay: Biodistribution in CD1 mouse bladder at 200 to 300 kBq, iv measured at 5 mins by gamma counting analysis; assay type: ADME, organism-based; conditions: in vivo; summary of the method: as §2
Femur = assay: Biodistribution in CD1 mouse femur at 200 to 300 kBq, iv measured at 5 mins by gamma counting analysis; assay type: ADME, organism-based; conditions: in vivo; summary of the method: as §2
Mus musculus [24] = assay: Biodistribution in CD1 mouse adrenal at 200 to 300 kBq, iv measured at 30 mins by gamma counting analysis; assay type: ADME, organism-based, Adrenal gland; conditions: in vivo, 0.5 h; summary of the method: as §2
Muscle tissue [25] = assay: Biodistribution in CD1 mouse muscle at 200 to 300 kBq, iv measured at 30 mins by gamma counting analysis; assay type: ADME, organism-based; conditions: in vivo, 0.5 h; summary of the method: as §1
Zone of skin [26] = assay: Biodistribution in CD1 mouse skin at 200 to 300 kBq, iv measured at 60 mins by gamma counting analysis in presence of SSR180711; assay type: ADME, organism-based; conditions: in vivo, 1 h
Summary of the method: (§4)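 Blocking design in female CD-1 mice, n = 7 per group. The blocker was given at 10 mg kg^-1 i.p. in 0.9% saline 10 min before i.v. 200–300 kBq [18F]radiotracer. Mice were killed at 60 min p.i. and organs weighed and gamma-counted as % ID per g wet weight. Blocked groups were compared with controls by two-tailed independent Student's t test.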

Liver [27] = assay: Biodistribution in CD1 mouse liver at 200 to 300 kBq, iv measured at 5 mins by gamma counting analysis; assay type: ADME, organism-based; conditions: in vivo; summary of the method: as §1
Zone of skin [28] = assay: Biodistribution in CD1 mouse skin at 200 to 300 kBq, iv measured at 30 mins by gamma counting analysis; assay type: ADME, organism-based; conditions: in vivo, 0.5 h; summary of the method: as §1
Brain [29] = assay: Biodistribution in CD1 mouse brain at 200 to 300 kBq, iv measured at 30 mins by gamma counting analysis; assay type: ADME, organism-based; conditions: in vivo, 0.5 h; summary of the method: as §2
Heart [30] = assay: Biodistribution in CD1 mouse heart at 200 to 300 kBq, iv measured at 30 mins by gamma counting analysis; assay type: ADME, organism-based; conditions: in vivo, 0.5 h; summary of the method: as §2
Lung = assay: Biodistribution in CD1 mouse lung at 200 to 300 kBq, iv measured at 5 mins by gamma counting analysis; assay type: ADME, organism-based; conditions: in vivo; summary of the method: as §1
Liver [31] = assay: Biodistribution in CD1 mouse liver at 200 to 300 kBq, iv measured at 60 mins by gamma counting analysis in presence of SSR180711; assay type: ADME, organism-based; conditions: in vivo, 1 h; summary of the method: as §4
Mus musculus [32] = assay: Biodistribution in CD1 mouse thymus at 200 to 300 kBq, iv measured at 60 mins by gamma counting analysis; assay type: ADME, organism-based; conditions: in vivo, 1 h; summary of the method: as §3

Q: Which Drug uptake (Pancreas [1]) does the source give for O=C(Oc1ccc(Br)cc1)N1CCN2CCC1CC2 [SSR180711] here?
A: Its Drug uptake is 4.2 % ID/g.

Q: And the Drug uptake (Kidney)?
A: The Drug uptake was 10.4 % ID/g.

Q: What about the Drug uptake (Muscle tissue [2]) of the same molecule?
A: Its Drug uptake is 1.59 % ID/g.

Q: What about the Drug uptake (Mus musculus [3]) of the same molecule?
A: The Drug uptake was 2.65 % ID/g.

Q: What about the Drug uptake (Heart [4]) of the same molecule?
A: Its Drug uptake is 2.96 % ID/g.

Q: What about the Drug uptake (Mus musculus [5]) of the same molecule?
A: The Drug uptake was 5.02 % ID/g.

Q: What about the Drug uptake (Mus musculus [6]) of the same molecule?
A: Its Drug uptake is 3.01 % ID/g.

Q: What about the Drug uptake (Spleen [7]) of the same molecule?
A: Its Drug uptake is 7.5 % ID/g.

Q: What about the Drug uptake (Blood [8]) of the same molecule?
A: Its Drug uptake is 0.78 % ID/g.

Q: What about the Drug uptake (Mus musculus [9]) of the same molecule?
A: Its Drug uptake is 6.72 % ID/g.

Q: And the Drug uptake (Brain [10])?
A: The Drug uptake was 0.18 % ID/g.

Q: And the Drug uptake (Zone of skin [11])?
A: The Drug uptake was 0.81 % ID/g.

Q: And the Drug uptake (Urinary bladder [12])?
A: The Drug uptake was 2.08 % ID/g.

Q: And the Drug uptake (Mus musculus [13])?
A: The Drug uptake was 5.65 % ID/g.

Q: And the Drug uptake (Liver [14])?
A: Its Drug uptake is 7.79 % ID/g.

Q: What about the Drug uptake (Liver [15]) of the same molecule?
A: Its Drug uptake is 9.39 % ID/g.

Q: And the Drug uptake (Mus musculus [16])?
A: Its Drug uptake is 11 % ID/g.

Q: What about the Drug uptake (Muscle tissue [17]) of the same molecule?
A: Its Drug uptake is 1.88 % ID/g.

Q: And the Drug uptake (Zone of skin [18])?
A: Its Drug uptake is 1.4 % ID/g.

Q: And the Drug uptake (Blood [19])?
A: The Drug uptake was 1.25 % ID/g.

Q: What about the Drug uptake (Stomach) of the same molecule?
A: Its Drug uptake is 7.29 % ID/g.

Q: What about the Drug uptake (Pancreas [20]) of the same molecule?
A: The Drug uptake was 5.16 % ID/g.

Q: What about the Drug uptake (Spleen [21]) of the same molecule?
A: The Drug uptake was 8.23 % ID/g.

Q: What about the Drug uptake (Mus musculus [22]) of the same molecule?
A: The Drug uptake was 2.47 % ID/g.

Q: And the Drug uptake (Urinary bladder [23])?
A: The Drug uptake was 1.27 % ID/g.

Q: And the Drug uptake (Femur)?
A: Its Drug uptake is 1.45 % ID/g.

Q: And the Drug uptake (Mus musculus [24])?
A: Its Drug uptake is 4.61 % ID/g.

Q: What about the Drug uptake (Muscle tissue [25]) of the same molecule?
A: The Drug uptake was 1.26 % ID/g.

Q: And the Drug uptake (Zone of skin [26])?
A: The Drug uptake was 2.04 % ID/g.

Q: What about the Drug uptake (Liver [27]) of the same molecule?
A: The Drug uptake was 6.29 % ID/g.

Q: What about the Drug uptake (Zone of skin [28]) of the same molecule?
A: The Drug uptake was 1.23 % ID/g.

Q: And the Drug uptake (Brain [29])?
A: The Drug uptake was 0.18 % ID/g.

Q: What about the Drug uptake (Heart [30]) of the same molecule?
A: Its Drug uptake is 2.41 % ID/g.

Q: What about the Drug uptake (Lung) of the same molecule?
A: Its Drug uptake is 8.48 % ID/g.

Q: And the Drug uptake (Liver [31])?
A: The Drug uptake was 6.45 % ID/g.

Q: And the Drug uptake (Mus musculus [32])?
A: Its Drug uptake is 2.75 % ID/g.
